Experimental data published in ChEMBL document CHEMBL5038587, “Synthesis of Methoxy-, Methylenedioxy-, Hydroxy-, and Halo-Substituted Benzophenanthridinone Derivatives as DNA Topoisomerase IB (TOP1) and Tyrosyl-DNA Phosphodiesterase 1 (TDP1) Inhibitors and Their Biological Activity for Drug-Resistant Cancer” (J Med Chem, 2021).
The source made the active and inactive calls. The rule behind the calls is not given here.

target: T1, DNA topoisomerase 1 (Homo sapiens) (UniProt P11387); assay: Inhibition of recombinant TOP1 (unknown origin) at 1 uM using 3'-[32P]-labeled 117 bp DNA oligonucleotides as substrate incubated for 20 mins by PAGE analysis relative to CPT
T1 sequence (whole entry): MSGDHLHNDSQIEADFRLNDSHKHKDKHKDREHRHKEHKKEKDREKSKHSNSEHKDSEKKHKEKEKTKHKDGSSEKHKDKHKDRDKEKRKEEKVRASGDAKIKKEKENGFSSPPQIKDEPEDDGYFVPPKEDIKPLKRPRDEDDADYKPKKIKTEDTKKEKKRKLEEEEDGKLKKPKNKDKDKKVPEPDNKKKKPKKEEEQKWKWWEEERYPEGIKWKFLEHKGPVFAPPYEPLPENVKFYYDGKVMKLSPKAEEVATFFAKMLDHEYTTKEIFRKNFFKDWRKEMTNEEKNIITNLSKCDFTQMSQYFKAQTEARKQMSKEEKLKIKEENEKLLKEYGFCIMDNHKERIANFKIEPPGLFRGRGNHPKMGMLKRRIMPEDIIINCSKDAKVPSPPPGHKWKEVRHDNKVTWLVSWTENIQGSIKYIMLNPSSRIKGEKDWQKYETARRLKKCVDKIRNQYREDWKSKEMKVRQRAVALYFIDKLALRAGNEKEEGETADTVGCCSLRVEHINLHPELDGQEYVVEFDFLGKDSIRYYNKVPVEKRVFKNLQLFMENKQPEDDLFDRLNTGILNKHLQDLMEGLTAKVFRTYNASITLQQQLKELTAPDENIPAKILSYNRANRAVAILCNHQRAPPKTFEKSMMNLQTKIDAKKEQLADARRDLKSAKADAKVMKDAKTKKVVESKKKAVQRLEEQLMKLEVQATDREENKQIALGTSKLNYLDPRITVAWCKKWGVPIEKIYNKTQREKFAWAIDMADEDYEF
Method in brief: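 3'-[32P]-labeled 117 bp oligonucleotide (~2 nM) with recombinant TOP1 and compound, 25 °C, 20 min. Buffer: 10 mM Tris-HCl pH 7.5, 50 mM KCl, 5 mM MgCl2, 0.1 mM EDTA, BSA. Stopped with 0.5% SDS and run on 20% denaturing PAGE with phosphorimaging.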

SMILES | inhibition
COc1cc2c(=O)n(CCN(C)C)c3c4cc(O)c(O)cc4ccc3c2cc1OC | 50%
COc1cc2c(cc1OC(C)C)c(=O)n(CCN(C)C)c1c3cc4c(cc3ccc21)OCO4 | inactive
COc1ccc2c(c1OC)c(=O)n(CCN(C)C)c1c3cc4c(cc3ccc21)OCO4 | inactive
COc1ccc2c(=O)n(CCN(C)C)c3c4cc5c(cc4ccc3c2c1)OCO5 | 75%
COc1cccc2c(=O)n(CCN(C)C)c3c4ccccc4ccc3c12 | inactive
COc1ccc2c(=O)n(CCN(C)C)c3c4cc5c(cc4ccc3c2c1OC)OCO5 | inactive
CN(C)CCn1c(=O)c2cc3c(cc2c2ccc4ccccc4c21)OCO3 | 25%
CN(C)CCn1c(=O)c2cc3c(cc2c2ccc4cc5c(cc4c21)OCO5)OCO3 | 20%
COc1cc2ccc3c4cc5c(cc4c(=O)n(CCN(C)C)c3c2cc1OC)OCO5 | < 20%
COc1cccc2c1c(=O)n(CCN(C)C)c1c3ccccc3ccc21 | inactive
CN(C)CCn1c(=O)c2cc(F)c(F)cc2c2ccc3ccccc3c21 | 50%
COc1cc2ccc3c4cc(OC)c(OC)cc4c(=O)n(CCN(C)C)c3c2cc1O | < 20%
COc1ccc2c(=O)n(CCN(C)C)c3c4cc5c(cc4ccc3c2c1O)OCO5 | inactive
COc1ccc2c(c1)c(=O)n(CCN(C)C)c1c3ccccc3ccc21 | 20%
CN(C)CCn1c(=O)c2cc(F)c(F)cc2c2ccc3cc4c(cc3c21)OCO4 | 75%
COc1cc2ccc3c4ccc(OC)c(OC)c4c(=O)n(CCN(C)C)c3c2cc1OC | inactive
COc1cccc2ccc3c4ccccc4c(=O)n(CCN(C)C)c3c12 | inactive
CN(C)CCn1c(=O)c2ccc(F)cc2c2ccc3cc4c(cc3c21)OCO4 | 50%
CN(C)CCn1c(=O)c2cc(Br)ccc2c2ccc3cc4c(cc3c21)OCO4 | inactive
COc1ccc2c(c1O)c(=O)n(CCN(C)C)c1c3cc4c(cc3ccc21)OCO4 | 20%
CN(C)CCn1c(=O)c2ccc(Cl)cc2c2ccc3cc4c(cc3c21)OCO4 | 75%
COc1ccc2c(=O)n(CCN(C)C)c3c4ccccc4ccc3c2c1 | 20%
CN(C)CCn1c(=O)c2cc([N+](=O)[O-])ccc2c2ccc3cc4c(cc3c21)OCO4 | 75%
CN(C)CCn1c(=O)c2cc(O)c(O)cc2c2ccc3cc4c(cc3c21)OCO4 | 20%
COc1cc2c(=O)n(CCN(C)C)c3c4ccccc4ccc3c2cc1OC | 25%

SMILES | inhibition
CN(C)CCn1c(=O)c2cc(F)ccc2c2ccc3cc4c(cc3c21)OCO4 | 75%
COc1cc2c(=O)n(CCN(C)C)c3c4cc5c(cc4ccc3c2cc1O)OCO5 | 20%
CN(C)CCn1c(=O)c2ccccc2c2ccc3cc(Br)ccc3c21 | 20%
COc1cccc2c1ccc1c3ccccc3c(=O)n(CCN(C)C)c21 | 20%
COc1ccc2c(c1OC)c(=O)n(CCN(C)C)c1c3ccccc3ccc21 | inactive
COc1cc2c(=O)n(CCN(C)C)c3c4cc5c(cc4ccc3c2cc1OC(C)C)OCO5 | 20%
COc1cc2ccc3c4ccc5c(c4c(=O)n(CCN(C)C)c3c2cc1OC)OCO5 | 20%
CN(C)CCn1c(=O)c2ccc(C(F)(F)F)cc2c2ccc3cc4c(cc3c21)OCO4 | 50%
COc1cc2ccc3c4c(OC)c(OC)ccc4c(=O)n(CCN(C)C)c3c2cc1OC | inactive
COc1ccc2c(=O)n(CCN(C)C)c3c4ccccc4ccc3c2c1OC | inactive
COc1cc2ccc3c4cc(OC)c(OC)cc4c(=O)n(CCN(C)C)c3c2cc1OC | < 20%
COc1cc2c(ccc3c4cc(OC)c(OC)cc4c(=O)n(CCN(C)C)c23)cc1O | 20%
COc1ccc2ccc3c4ccccc4c(=O)n(CCN(C)C)c3c2c1 | 20%
COc1cc2ccccc2c2c1c1ccccc1c(=O)n2CCN(C)C | inactive
COc1cc2c3ccccc3c(=O)n(CCN(C)C)c2c2ccccc12 | < 20%
COc1ccc2c(c1)c(=O)n(CCN(C)C)c1c3cc4c(cc3ccc21)OCO4 | Active
COc1ccc2c(ccc3c4ccccc4c(=O)n(CCN(C)C)c23)c1 | 20%
CN(C)CCn1c(=O)c2c3c(ccc2c2ccc4ccccc4c21)OCO3 | 20%
CN(C)CCn1c(=O)c2c3c(ccc2c2ccc4cc5c(cc4c21)OCO5)OCO3 | 20%
CN(C)CCn1c(=O)c2ccccc2c2ccc3ccccc3c21 | 20%
CN(C)CCn1c(=O)c2ccccc2c2ccc3cc4c(cc3c21)OCO4 | 20%
CN(C)CCn1c(=O)c2cc(O)ccc2c2ccc3ccccc3c21 | 20%
COc1cc2ccc3c4ccccc4c(=O)n(CCN(C)C)c3c2cc1OC | 20%
COc1cccc2c1c(=O)n(CCN(C)C)c1c3cc4c(cc3ccc21)OCO4 | 20%
COc1cc2c(cc1O)c(=O)n(CCN(C)C)c1c3cc4c(cc3ccc21)OCO4 | 20%

tested on: HCT-116; assay: Cytotoxicity against human HCT-116 cells assessed as cell growth inhibition after 72 hrs by MTT assay; type: functional
Method in brief: (§1)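 Cells kept in RPMI 1640 or DMEM with 10% FBS at 37 °C, 5% CO2. Compounds predissolved in DMSO, tested in a five-dose series from 0.01 to 100 µM for 72 h, then read by MTT. Percent viability inhibition is taken against control, and GI50 is fitted by nonlinear regression.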

SMILES | GI50 [µM]
COc1cc2ccc3c4ccc(OC)c(OC)c4c(=O)n(CCN(C)C)c3c2cc1OC | > 100
COc1cc2c(=O)n(CCN(C)C)c3c4cc5c(cc4ccc3c2cc1OC(C)C)OCO5 | 0.9
COc1cc2ccc3c4c(OC)c(OC)ccc4c(=O)n(CCN(C)C)c3c2cc1OC | > 100

tested on: MCF7; assay: Cytotoxicity against human MCF-7 cells assessed as cell growth inhibition after 72 hrs by MTT assay; type: functional
Method in brief: (§2)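 Compounds predissolved in DMSO, tested in a five-dose series from 0.01 to 100 µM for 72 h, then read by MTT. Percent viability inhibition is taken against control, and GI50 is fitted by nonlinear regression.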

SMILES | GI50 [µM]
COc1ccc2c(=O)n(CCN(C)C)c3c4cc5c(cc4ccc3c2c1)OCO5 | 0.2
COc1ccc2c(=O)n(CCN(C)C)c3c4cc5c(cc4ccc3c2c1O)OCO5 | > 100
COc1cc2c(=O)n(CCN(C)C)c3c4cc5c(cc4ccc3c2cc1O)OCO5 | > 100
COc1cc2ccc3c4c(OC)c(OC)ccc4c(=O)n(CCN(C)C)c3c2cc1OC | > 100

target: Tyrosyl-DNA phosphodiesterase 1 (Homo sapiens, UniProt Q9NUW8); assay: Inhibition of TDP1 (unknown origin) using 5'-FAM-AGGATCTAAAAGACTT-BHQ-3' as substrate at 100 uM measured after 30 mins by fluorescence assay relative to control
Sequence (Q9NUW8 whole entry): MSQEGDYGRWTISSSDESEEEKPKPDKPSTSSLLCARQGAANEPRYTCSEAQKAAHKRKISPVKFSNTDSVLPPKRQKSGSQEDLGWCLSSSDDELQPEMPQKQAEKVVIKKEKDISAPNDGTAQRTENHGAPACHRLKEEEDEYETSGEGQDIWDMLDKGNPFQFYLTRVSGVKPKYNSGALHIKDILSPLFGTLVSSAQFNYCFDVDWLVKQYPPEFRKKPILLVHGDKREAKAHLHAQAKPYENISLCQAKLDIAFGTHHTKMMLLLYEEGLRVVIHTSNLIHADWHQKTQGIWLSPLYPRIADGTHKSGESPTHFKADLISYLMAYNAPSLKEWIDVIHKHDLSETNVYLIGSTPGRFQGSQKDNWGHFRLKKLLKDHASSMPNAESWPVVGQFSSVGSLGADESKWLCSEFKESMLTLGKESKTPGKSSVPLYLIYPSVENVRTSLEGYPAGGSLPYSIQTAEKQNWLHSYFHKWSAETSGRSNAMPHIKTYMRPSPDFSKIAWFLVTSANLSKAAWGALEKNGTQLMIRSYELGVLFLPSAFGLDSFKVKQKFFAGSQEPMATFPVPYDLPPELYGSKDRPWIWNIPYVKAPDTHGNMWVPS

SMILES | inhibition [%]
COc1cc2c(=O)n(CCN(C)C)c3c4cc(O)c(O)cc4ccc3c2cc1OC | 0
COc1cc2c(cc1OC(C)C)c(=O)n(CCN(C)C)c1c3cc4c(cc3ccc21)OCO4 | 0
COc1ccc2c(c1OC)c(=O)n(CCN(C)C)c1c3cc4c(cc3ccc21)OCO4 | 0
COc1ccc2c(=O)n(CCN(C)C)c3c4cc5c(cc4ccc3c2c1)OCO5 | 0
COc1cccc2c(=O)n(CCN(C)C)c3c4ccccc4ccc3c12 | 0
COc1ccc2c(=O)n(CCN(C)C)c3c4cc5c(cc4ccc3c2c1OC)OCO5 | 0
CN(C)CCn1c(=O)c2cc(F)c(F)cc2c2ccc3ccccc3c21 | 0
COc1cc2ccc3c4cc(OC)c(OC)cc4c(=O)n(CCN(C)C)c3c2cc1O | 0
COc1ccc2c(=O)n(CCN(C)C)c3c4cc5c(cc4ccc3c2c1O)OCO5 | 0
CN(C)CCn1c(=O)c2cc(F)c(F)cc2c2ccc3cc4c(cc3c21)OCO4 | 0
COc1cc2ccc3c4ccc(OC)c(OC)c4c(=O)n(CCN(C)C)c3c2cc1OC | 0
COc1cccc2ccc3c4ccccc4c(=O)n(CCN(C)C)c3c12 | 0
CN(C)CCn1c(=O)c2ccc(F)cc2c2ccc3cc4c(cc3c21)OCO4 | 0
CN(C)CCn1c(=O)c2cc(Br)ccc2c2ccc3cc4c(cc3c21)OCO4 | 0
CN(C)CCn1c(=O)c2ccc(Cl)cc2c2ccc3cc4c(cc3c21)OCO4 | 0
CN(C)CCn1c(=O)c2cc([N+](=O)[O-])ccc2c2ccc3cc4c(cc3c21)OCO4 | 0
CN(C)CCn1c(=O)c2cc(O)c(O)cc2c2ccc3cc4c(cc3c21)OCO4 | 0
CN(C)CCn1c(=O)c2cc(F)ccc2c2ccc3cc4c(cc3c21)OCO4 | 0

SMILES | inhibition [%]
COc1cc2c(=O)n(CCN(C)C)c3c4cc5c(cc4ccc3c2cc1O)OCO5 | 0
CN(C)CCn1c(=O)c2ccccc2c2ccc3cc(Br)ccc3c21 | 0
COc1cccc2c1ccc1c3ccccc3c(=O)n(CCN(C)C)c21 | 0
COc1ccc2c(c1OC)c(=O)n(CCN(C)C)c1c3ccccc3ccc21 | 0
COc1cc2c(=O)n(CCN(C)C)c3c4cc5c(cc4ccc3c2cc1OC(C)C)OCO5 | 0
COc1cc2ccc3c4ccc5c(c4c(=O)n(CCN(C)C)c3c2cc1OC)OCO5 | 0
CN(C)CCn1c(=O)c2ccc(C(F)(F)F)cc2c2ccc3cc4c(cc3c21)OCO4 | 0
COc1cc2ccc3c4c(OC)c(OC)ccc4c(=O)n(CCN(C)C)c3c2cc1OC | 0
COc1ccc2c(=O)n(CCN(C)C)c3c4ccccc4ccc3c2c1OC | 0
COc1ccc2ccc3c4ccccc4c(=O)n(CCN(C)C)c3c2c1 | 0
COc1cc2ccccc2c2c1c1ccccc1c(=O)n2CCN(C)C | 0
COc1ccc2c(c1)c(=O)n(CCN(C)C)c1c3cc4c(cc3ccc21)OCO4 | 0
COc1ccc2c(ccc3c4ccccc4c(=O)n(CCN(C)C)c23)c1 | 0
CN(C)CCn1c(=O)c2ccccc2c2ccc3ccccc3c21 | 0
CN(C)CCn1c(=O)c2ccccc2c2ccc3cc4c(cc3c21)OCO4 | 0
CN(C)CCn1c(=O)c2cc(O)ccc2c2ccc3ccccc3c21 | 0
COc1cccc2c1c(=O)n(CCN(C)C)c1c3cc4c(cc3ccc21)OCO4 | 0

tested on: A549; assay: Cytotoxicity against human A549 cells assessed as cell growth inhibition after 72 hrs by MTT assay; type: functional; method in brief: as §1

SMILES | GI50 [µM]
CN(C)CCn1c(=O)c2cc(F)ccc2c2ccc3cc4c(cc3c21)OCO4 | 7.87
COc1cc2c(=O)n(CCN(C)C)c3c4cc5c(cc4ccc3c2cc1O)OCO5 | > 100

tested on: DU-145; assay: Cytotoxicity against human DU145 cells assessed as cell growth inhibition after 72 hrs by MTT assay; type: functional; method in brief: as §2

SMILES | GI50 [µM]
CN(C)CCn1c(=O)c2cc(O)c(O)cc2c2ccc3cc4c(cc3c21)OCO4 | > 100
CN(C)CCn1c(=O)c2ccc(C(F)(F)F)cc2c2ccc3cc4c(cc3c21)OCO4 | 1
COc1cc2ccc3c4c(OC)c(OC)ccc4c(=O)n(CCN(C)C)c3c2cc1OC | > 100
